Assay results collected from several papers.
Each line is one published result; the experiments were not run side by side. pEC50, pIC50: −log10 of the molar value.

Compound | target or system | assay | test system | setting | endpoint | value
CN(C)c1ccc(-c2c(C(N)=S)c(N)n(N)c(=O)c2C#N)cc1 | Saccharomyces cerevisiae | microbial growth, well diffusion | ATCC9763 | 500 µg/mL | inhibition zone | 14 mm
Nc1ccc(/C=C/C(=O)N2CCc3c(oc4c(-c5ccc(F)cc5)cc(-c5ccc(C(=O)N6CCOCC6)nn5)cc34)C2)cn1 | PANC-1 | cell growth or viability, CCK-8 | – | 72 h | pIC50 | < 4.70
C=CC(=O)NC1CCN(c2ncc3ncnc(Nc4ccc(Oc5ccc6c(c5)ncn6C)c(C)c4)c3n2)CC1 | NUGC-4 | cell growth or viability | – | – | pEC50 | 7.84
Nc1ccc(/C=C/C(=O)N2CCc3c(oc4c(-c5ccc(F)cc5)cc(-c5ccc(C(=O)N6C[C@@H]7[C@H](C6)C7(F)F)nn5)cc34)C2)cn1 | PANC-1 | cell growth or viability, CCK-8 | – | 72 h | pIC50 | < 4.70
CCCCCCCCCCCCCCCCOP(=O)([O-])OCC[N+](C)(C)C | Leishmania tropica | parasite growth, resazurin | – | promastigote | pIC50 | 5.67
N#Cc1c(-c2ccc(OCc3ccccc3)cc2)c(C(N)=S)c(N)n(N)c1=O | Saccharomyces cerevisiae | microbial growth, well diffusion | ATCC9763 | 500 µg/mL | inhibition zone | 17 mm
O=C(NC(=S)Nc1ccccc1O)c1cccs1 | Leishmania tropica | parasite growth, resazurin | – | promastigote | pIC50 | 6.54
CCOc1ccc(-c2c(Cc3ccc(OC)cc3)[nH]/c(=N/C(=O)C34CC5CC(CC(C5)C3)C4)n2C)cc1OC | Hepatitis B virus | viral replication, inhibitor | HePAD38 | – | pIC50 | 4.96
Cc1c(C(=O)O)ccc2c3n(nc12)[C@@H]1[C@H](C3)N(CC2CC2)[C@@]2(C(=O)Nc3cc(Cl)ccc32)[C@H]1c1cccc(Cl)c1F | NUGC-4 | cell growth or viability, resazurin | – | – | pIC50 | 7.92
O=C(NO)c1ccc(CNc2nc3cccc(-c4ccc5c(c4)OCO5)n3n2)cc1 | SF-268 | cell growth or viability, SRB | – | – | GI50 | 470 nM
N#Cc1c(-c2ccc(OCc3ccccc3)cc2)c(C(N)=O)c(N)n(N)c1=O | Saccharomyces cerevisiae | microbial growth, well diffusion | ATCC9763 | 500 µg/mL | inhibition zone | 16 mm
O=C(NC(=S)Nc1nccs1)c1ccco1 | Leishmania tropica | parasite growth, resazurin | – | promastigote | pIC50 | 4.91
